Assay results reported in ChEMBL document CHEMBL3612038, “N-Alkyl/aryl-4-(3-substituted-3-phenylpropyl)piperazine-1-carbothioamide as dual-action vaginal microbicides with reverse transcriptase inhibition” (Eur J Med Chem, 2015).
Converted amounts (≈) assume the structure as drawn.

Legend:
Cryptococcus neoformans = experiment: Antifungal activity against Cryptococcus neoformans incubated for 48 hrs by broth micro-dilution method; format: functional
Outline: (§1)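 Broth microdilution per NCCLS guidelines in RPMI 1640 buffered with MOPS; starting inoculum 1–5 × 10^3 CFU/mL; plates incubated at 35 °C, MIC read after 48 h.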

[1] = molecular target: Human immunodeficiency virus type 1 reverse transcriptase (Human immunodeficiency virus 1) (UniProt Q72547); experiment: Inhibition of HIV1 reverse transcriptase at 100 ug/ml incubated for 1 hr by ELISA method
Outline: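 Non-radioactive colorimetric ELISA: template/primer with dNTPs plus HIV-1 RT in lysis buffer ± compound (100 µg/mL), 1 h at 37 °C; RT-free buffer as negative control, nevirapine as positive control. Product captured on streptavidin plate 1 h at 37 °C, detected with anti-DIG-POD and ABTS, OD 405 nm.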

Trichomonas vaginalis [2] = experiment: Resistance index, ratio of MIC for MTZ-resistant Trichomonas vaginalis to MIC for MTZ-susceptible Trichomonas vaginalis; format: functional
Candida albicans = experiment: Antifungal activity against Candida albicans incubated for 48 hrs by broth micro-dilution method; format: functional; outline: as §1
Aspergillus fumigatus = experiment: Antifungal activity against Aspergillus fumigatus incubated for 48 hrs by broth micro-dilution method; format: functional; outline: as §1
[3] = test system: Trichophyton mentagrophytes; experiment: Antifungal activity against Trichophyton mentagrophytes incubated for 48 hrs by broth micro-dilution method; format: functional; outline: as §1
Trichomonas vaginalis [4] = experiment: Anti-trichomonas activity against MTZ-susceptible Trichomonas vaginalis incubated for 3 to 48 hrs by trypan blue exclusion assay; format: functional
Outline: (§2)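 Trichomonas vaginalis trophozoites (5 × 10^4/L as printed) in TYM medium; DMSO stocks (100.0 mg/mL) serially diluted in TYM to 0.1 mg/mL, DMSO/TYM vehicle controls. Anaerobic incubation at 37 °C; viability checked 3–48 h by microscopy (200×) with trypan blue exclusion. MIC = lowest concentration killing all cells within 48 h.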

[5] = Effect on Lactobacillus jensenii ATCC 25258 62G assessed as effect on microbial proliferation at 200 ug/ml incubated for 24 hrs
Outline: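 L. jensenii ATCC 25258 (strain 62G) in 6% Rogosa SL broth with 0.132% acetic acid; serial compound dilutions or vehicle in triplicate, ~1000 CFU per well, 24 h at 37 °C, humidified 5% CO2; growth read as OD610, expressed relative to control = 100.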

Trichomonas vaginalis [6] = experiment: Anti-trichomonas activity against MTZ-resistant Trichomonas vaginalis incubated for 3 to 48 hrs by trypan blue exclusion assay; format: functional; outline: as §2
[7] = Spermicidal activity in liquefied human semen assessed as reduction in motile spermatozoa incubated at 37 degC for 30 mins; format: functional, Sperm; details: for minimal effective concentration: Homo sapiens, Sperm, Semen, 0.5 h, read-out: MEC
Outline: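 Compounds dissolved in minimal DMSO, diluted with 0.85% saline to 1.0% test solution; liquefied human semen mixed 1:5 with test solution, vortexed 10 s; motile sperm scored by phase-contrast microscopy over 60 s in five fields. MEC = lowest concentration immobilizing 100% of sperm, still immotile after dilution with nutrient medium.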

Candida parapsilosis = experiment: Antifungal activity against Candida parapsilosis ATCC 22019 incubated for 48 hrs by broth micro-dilution method; format: functional; details: Lodderomyces parapsilosis, ATCC 22019, 48 h; outline: as §1
Sporothrix schenckii = experiment: Antifungal activity against Sporothrix schenckii incubated for 48 hrs by broth micro-dilution method; format: functional; outline: as §1
HeLa = experiment: Cytotoxicity against human HeLa cells assessed as reduction in cell viability at 200 ug/ml incubated for 24 hrs by MTT assay; format: cell-based
Outline: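 HeLa cells seeded at 5 × 10^4 per well, exposed 24 h to compound dilutions in culture medium or vehicle control; MTT (5 mg/mL in pH 7.4 buffer) added, formazan dissolved in DMSO, absorbance read at 540 nm.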

[8] = Stability in simulated vaginal fluid at pH 4.2 at 200 ng/ml by LC-MS/MS method; details: buffer
[9] = AUC (0 to infinity) in New-Zealand rabbit at 33 mg/kg dosed through vaginal administration by LC-MS/MS method; format: ADME, organism-based, Oryctolagus cuniculus; design: dose 33 mg/kg, time infinity; details: in vivo
Outline: (§3)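 Female New Zealand rabbits received a single vaginal dose of 33 mg/kg. Drug in plasma was quantified by LC-MS/MS on a C18 column with phenacetin as internal standard. For each plasma sample (50 µL), 200 µL of internal-standard solution (200 ng/mL phenacetin in acetonitrile) was added. Samples were mixed, centrifuged at 13,000 rpm for 20 min, and the supernatant injected. The method was validated to FDA bioanalytical criteria.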

[10] = Tmax in New-Zealand rabbit at 33 mg/kg dosed through vaginal administration by LC-MS/MS method; format: ADME, organism-based, Oryctolagus cuniculus; details: in vivo; outline: as §3
Oryctolagus cuniculus = experiment: Drug level in plasma of New-Zealand rabbit at 33 mg/kg dosed through vaginal administration by LC-MS/MS method; format: ADME, organism-based; details: in vivo, other; outline: as §3
[11] = Cmax in New-Zealand rabbit at 33 mg/kg dosed through vaginal administration by LC-MS/MS method; format: ADME, organism-based, Oryctolagus cuniculus; design: dose 33 mg/kg; details: in vivo; outline: as §3
[12] = Terminal half life in New-Zealand rabbit at 33 mg/kg dosed through vaginal administration by LC-MS/MS method; format: ADME, organism-based, Oryctolagus cuniculus; details: in vivo, read-out: beta t1/2 (converted); outline: as §3

| SMILES | MIC (Cryptococcus neoformans) [µM] | inhibition [1] [%] | Ratio (Trichomonas vaginalis [2]) | MIC (Candida albicans) [µM] | MIC (Aspergillus fumigatus) [µM] | MIC [3] [µM] | MIC (Trichomonas vaginalis [4]) [µM] | Activity [5] | MIC (Trichomonas vaginalis [6]) [µM] | MEC [7] [%] | minimal effective concentration [7] [µM] | MIC (Candida parapsilosis) [µM] | MIC (Sporothrix schenckii) [µM] | Activity (HeLa) | Stability [8] [h] | AUC(0-inf) [9] [ng·h/mL] | Tmax [10] [h] | Drug uptake (Oryctolagus cuniculus) | Cmax [11] [ng/mL] | half-life [12] [h] |
| --- | --- | --- | --- | --- | --- | --- | --- | --- | --- | --- | --- | --- | --- | --- | --- | --- | --- | --- | --- | --- |
| OC(CCN1CCN(C(=S)NCCc2ccccc2)CC1)c1ccccc1 (configuration not stated) | > 81.2 | 45.3 | 4 | > 81.2 | > 81.2 | > 81.2 | 40.6 (≈ 15.6 µg/mL) | Non-toxic | 163 (≈ 62.6 µg/mL) | 0.1 | 2610 | > 81.2 | > 81.2 | Non-toxic |  |  |  |  |  |  |
| O=C(CCN1CCN(C(=S)NCc2ccccc2)CC1)c1ccccc1 | 8.47 (≈ 3.11 µg/mL) | 58.3 | 2 | 67.9 (≈ 25 µg/mL) | > 81.2 | 4.22 (≈ 1.55 µg/mL) | 85.1 (≈ 31.3 µg/mL) | Non-toxic | 341 (≈ 125 µg/mL) | 0.1 | 2720 | > 81.2 | > 81.2 | Non-toxic |  |  |  |  |  |  |
| O=C(CCN1CCN(C(=S)NCCc2ccccc2)CC1)c1ccccc1 | > 81.2 | 50.2 | 2 | > 81.2 | > 81.2 | > 81.2 | 40.8 (≈ 15.6 µg/mL) | Non-toxic | 164 (≈ 62.6 µg/mL) | 0.01 | 260 | > 81.2 | > 81.2 | Non-toxic |  |  |  |  |  |  |
| FC(F)(F)c1ccc(OC(CCN2CCN(C(=S)NC3CCCCC3)CC2)c2ccccc2)cc1 (configuration not stated) | > 81.2 | 24.3 | 2 | > 81.2 | > 81.2 | > 81.2 | 64.3 (≈ 32.5 µg/mL) | Non-toxic | 495 (≈ 250 µg/mL) | >1 | > 19800 | > 81.2 | > 81.2 | Non-toxic |  |  |  |  |  |  |
| OC(Cn1cncn1)(Cn1cncn1)c1ccc(F)cc1F [FLUCONAZOLE] | 6.53 (≈ 2 µg/mL) |  |  | 3.26 (≈ 0.998 µg/mL) | > 81.2 | > 81.2 |  |  |  |  |  | 6.53 (≈ 2 µg/mL) | 6.53 (≈ 2 µg/mL) |  |  |  |  |  |  |  |
| CCCCNC(=S)N1CCN(CCC(=O)c2ccccc2)CC1 | 9.34 (≈ 3.11 µg/mL) | 72.3 | 4 | 74.8 (≈ 24.9 µg/mL) | > 81.2 | 9.34 (≈ 3.11 µg/mL) | 46.7 (≈ 15.6 µg/mL) | Non-toxic | 188 (≈ 62.6 µg/mL) | 0.01 | 300 | > 81.2 | > 81.2 | Non-toxic | > 1 | 14.7 | 0.75 | Not Active | 4.43 | 4.67 |
| CCCCNC(=S)N1CCN(CCC(O)c2ccccc2)CC1 (configuration not stated) | > 81.2 | 29.1 | 4 | > 81.2 | > 81.2 | > 81.2 | 46.4 (≈ 15.6 µg/mL) | Non-toxic | 187 (≈ 62.6 µg/mL) | 0.05 | 1490 | > 81.2 | > 81.2 | Non-toxic |  |  |  |  |  |  |
| OC(CCN1CCN(C(=S)Nc2ccccc2)CC1)c1ccccc1 (configuration not stated) | > 81.2 |  | 2 | > 81.2 | > 81.2 | > 81.2 |  | Non-toxic | 352 (≈ 125 µg/mL) | 0.1 | 2820 | > 81.2 | > 81.2 | Non-toxic |  |  |  |  |  |  |
| OC(CCN1CCN(C(=S)NC2CCCCC2)CC1)c1ccccc1 (configuration not stated) | > 81.2 | 24.3 | 2 | > 81.2 | > 81.2 | > 81.2 | 173 (≈ 62.6 µg/mL) | Non-toxic | 174 (≈ 62.8 µg/mL) | 1 | 27700 | > 81.2 | > 81.2 | Non-toxic |  |  |  |  |  |  |
